# An excerpt weighted towards active compounds, which were near 2.3% of everything screened.
# LGR2 inh – blocks bursicon-induced cAMP signaling via Drosophila LGR2; inhibition, % at 9.99 µM; AID 720647; actives 0.35% (n = 380,000); HEK293 LGR2, CRE-luciferase, bursicon-stimulated, 4 h;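 active = drop in luminescence signal, shown as inhibition above about 50% in the replicate tests, limit read from the data, passing the limit was not always enough; inconclusive = probably only some replicates passing the limit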;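 also: agonist challenge used bursicon conditioned medium at about half maximal strength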
# EWS-Fli inh – inhibitors of EWS/Fli oncoprotein transcriptional activity. inhibition, % at 12.6 µM. A673 NR0B1-luciferase reporter, viability-normalised. actives 0.67% (n = 350,000);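 active = mean inhibition of at least 50% after viability correction, with every replicate also passing that limit; inconclusive = mean reaches 50% but only one of two replicates passes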;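 also: firefly luciferase signal divided by Alamar Blue viability fluorescence both relative to DMSO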
# TWEAK-Fn14 inh – blocks TWEAK-Fn14 interaction in a reporter cell assay; TWEAK-stimulated Fn14 reporter cells, luciferase luminescence, 8 h; inhibition, % at 10 µM; actives 2% (n = 360,000); AID 1159606; in the data active = inhibition above about 50%
# XiGFP reactiv – X-chromosome reactivation activator; XiGFP mouse fibroblasts, % GFP-positive cells imaging, 3 d; cells co-treated with 5-aza-dC sensitizer; scaled so ellipticine positive control = 100%; activation, % at 7.58 µM; actives 0.055% (n = 360,000);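 active = mean normalized replicate activation at least 10% and every replicate at or above 10%; inconclusive = only one of the two criteria met; inactive = mean below 10% and not all replicates reach 10%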;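 also: 0% = median of on-plate neutral control wells and 100% = ellipticine 6 µM median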
#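 Assay system – SV40-immortalized XiGFP fibroblast cells, line 68-5-11 · Buffer or medium – DMEM supplemented with 5-aza-dC as sensitizing agent · Dosing – one concentration, pinned · Benchmarks – positive control ellipticine, 6 µM final · Times – 3 days compound exposure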
# FN deposition inh – fibronectin deposition inhibition | inhibition, % at 12.6 µM | actives 0.086% (n = 350,000) | AID 743247 | AH1F fibroblasts, Alexa488-fibronectin deposition fluorescence, overnight;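 active = mean inhibition across replicates of 30% or more, regardless of how many single replicates reach that level; inconclusive = mean under 30% yet at least half of replicates reach 30%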;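 also: positive control wells lacked labelled fibronectin entirely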
#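 Test system: AH1F fibroblast monolayer depositing Alexa488-labelled fibronectin into matrix. Input: 10000 cells per well. Technique: fluorescence, ex 485 nm, em 525 nm. Buffer or medium: DMEM plus 2% serum, read in PBS. Timing: 1 h cell adhesion before compound, then overnight fibronectin incubation. Compound: single dose, pinned. Read-out basis: inhibition from reduced deposited-fibronectin fluorescence.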
# TROY signal inh – inhibitors of TROY-dependent NF-kB signaling; Q293 LMP1-TROYcd NF-kB luciferase reporter, 4 h; inhibition, % at 10 µM; actives 0.98% (n = 360,000); AID 1347056;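 active = compounds whose plate-normalised and pattern-corrected inhibition of the luciferase reporter signal at the single screening dose is 50% or more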
# Numbers without * were called inactive; ? = inconclusive; . = not tested or not shown.
SMILES,LGR2 inh,EWS-Fli inh,TWEAK-Fn14 inh,XiGFP reactiv,FN deposition inh,TROY signal inh
O=C(NC(=S)Nc1ccc(N2CCOCC2)cc1)c1ccccc1,-86.3,-48.5,-22.1,0.0,10.8,9.8
O=C(CNS(=O)(=O)Cc1ccccc1)NNc1ccccc1,-9.2,3.9,3.5,0.0,0.3,55.6*
C=C1C(=O)OC2/C=C(/C)CC/C=C(/C)CCC12 (stereo unspecified),.,2.3,.,.,.,.
O=C(NCCCc1ccccc1)c1cccc(NC(=O)C2CCC2)c1,5.5,-8.3,7.7,0.5,-5.4,-10.3
Cc1cccc(CS(=O)(=O)c2ncc(Cl)c(C(=O)Nc3c(C)cccc3C)n2)c1,17.1,.,90.1*,2.4,12.4,67.3*
Cn1c(=O)c([N+](=O)[O-])c(Cl)c2ccccc21,-7.5,61.0*,-21.0,-0.1,-1.9,22.9
COC(=O)Cn1c(O)c(N=NC(=O)CNC(=O)c2ccc3c(c2)OCCO3)c2ccccc21,6.7,.,12.6,0.0,-2.5,-21.5
COCCCNc1ccn2nc(-c3ccc(OCc4ccccc4)cc3)cc2n1,-23.2,-7.8,78.5*,0.0,-11.4,49.4
CC[n+]1cccc(-c2nc3ccccc3s2)c1,14.6,.,69.4*,0.0,-5.7,64.1*
Cc1cc(=O)[nH]c(SCc2cccc3ccccc23)n1,-5.9,9.3,-5.5,0.1,3.1,19.1
CNC[C@@H]1Oc2ncc(-c3ccccc3F)cc2C(=O)N([C@@H](C)CO)C[C@@H]1C,-1.4,-0.9,.,-0.1,2.2,.
N#C[C@H]1[C@@H](c2ccccc2C2=CCCCC2)[C@@H](CO)N1C(=O)Cc1ccncc1,4.2,2.3,.,0.1,-14.8,.
CC1=Nc2ccccc2/C1=C/c1sc(=N)n(-c2nccs2)c1O,-2.4,.,101.0*,.,.,73.5*
CO[C@@H]1CN(C)C(=O)c2cc(NC(=O)c3nc4ccccc4s3)ccc2OC[C@@H](C)N(Cc2cncnc2)C[C@H]1C,1.2,-11.5,.,0.1,10.1,.
CCC(=O)N1CCC2(CC1)CN(C(=O)c1cnccn1)[C@H](CO)c1c2c2ccc(OC)cc2n1C,-4.2,5.6,.,0.0,.,.
Clc1cccc(Cc2c(-c3ccco3)nc3c4ccccc4ccn23)c1,12.2,10.4,68.7*,0.1,-0.7,0.0
C/C=C/c1ccc([C@H]2[C@@H](CN(C)S(C)(=O)=O)N(C(C)=O)[C@H]2CO)cc1,8.9,-12.1,.,0.2,-7.3,.
COc1ccc(OCCCN2CCC(C(O)(c3ccccc3)c3ccccc3)CC2)cc1,-5.5,19.4,.,-0.1,2.6,.
Cc1ccc(C(C#N)c2ccc3c(C(F)(F)F)cc(C(F)(F)F)nc3n2)cc1 (stereo unspecified),.,.,50.3*,.,.,45.0
Cc1c(C)c2ccc(OCC(=O)Nc3ccccn3)cc2oc1=O,21.3,37.1,81.7*,0.1,-11.2,36.4
COc1ccc(-c2cc(=O)c3ccc(O)cc3o2)cc1,-18.3,-69.1,0.3,.,.,-69.8
Cc1c(N=C/C=C2\N(C)c3ccccc3C2(C)C)c(=O)n(-c2ccccc2)n1C,-19.9,6.9,-17.1,.,.,-8.8
C[C@H](CO)N1C[C@H](C)[C@@H](CN(C)C(=O)c2ccc(F)cc2)Oc2ncc(-c3ccc(F)cc3)cc2C1=O,-5.7,2.7,.,-0.9,4.5,.
CCN1CCN(Cc2ccc(NC(=O)c3cc(NC(=O)c4cnn(-c5ccccc5)c4N)cc(OC)c3)cc2C(F)(F)F)CC1,-16.8,61.3*,-73.3,-0.3,-15.9,-35.9
C/C=C/c1ccc([C@H]2[C@@H](CO)N3C(=O)CN(S(=O)(=O)c4cccc(F)c4)C[C@H]23)cc1,3.8,17.4,.,0.1,.,.
SMILES,LGR2 inh,EWS-Fli inh,TWEAK-Fn14 inh,XiGFP reactiv,FN deposition inh,TROY signal inh
O=S(=O)(CCSc1nc2ccccc2s1)c1nc2ccccc2s1,.,.,82.5*,.,4.5,69.3*
CCCNC(=O)Nc1ccc2c(c1)OC[C@@H](C)N(C(=O)C1CCCCC1)C[C@@H](C)[C@@H](OC)CN(C)C2=O,0.6,-1.7,.,0.0,-8.3,.
c1ccc(OCCSc2nnc3sc4ccccc4n23)cc1,91.7*,59.7*,91.2*,.,.,67.1*
Cc1ccc(OCc2nc(-c3ccccn3)n[nH]2)cc1,.,.,-42.0,.,.,-36.1
O=C(O)c1ccc(N/N=C/c2ccc(OC(=O)c3ccccc3Cl)cc2)cc1,57.6*,-53.9,95.8*,0.1,4.9,54.7*
O=C1CCCC2=C1C1(CCCCC1)N=C(Nc1nc3ccccc3o1)N2,.,.,74.6*,.,-4.3,1.9

# Screens from PubChem BioAssay.
